The term efflux ratio denotes the permeability from basolateral to apical divided by that in the opposite direction, in the common usage. By EC50 is commonly meant the midpoint of the concentration-response curve.

SMILES strings stand for the structures.

For 24 compounds, efflux ratio, EC50 and Activity results are on record in ChEMBL document CHEMBL5625229 (Eur J Med Chem, 2023).

Series [1] is described as follows: Efflux ratio of apparent permeability across basal to apical membrane over apical to basal membrane in human Caco-2 cells at 100 uM incubated fro 120 mins by spectroscopy. Type of series: ADME, cell-based. The procedure, abridged:
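Caco-2 grown 21 days on Transwell filters, with TEER checked daily (above 1000 Ω taken as optimal). Washed in HBSS and equilibrated 30 min at 37 °C, then compound at 100 µM added to the donor side (apical or basolateral), with fresh HBSS on the receiver side, for 120 min at 37 °C. Acceptor concentration by UV spectroscopy gives Papp (nm/s). Ratio = Papp BA/AB, three experiments in duplicate.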

In series [2] the target is Multidrug resistance-associated protein 1 (Homo sapiens, UniProt P33527). Description: Inhibition of MRP1 (unknown origin) overexpressed in MDCK cells using Calcein-AM as substrate preincubated for 30 mins followed by substrate addition measured after 30 mins by fluorescence based assay. Type of series: cell-based. In short, it runs like this:
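MDCK-MRP1 cells, 30 000/well, grown overnight, then treated with compound (final 0.01 nM–100 µM, lower for very potent ones) in medium for 30 min at 37 °C. Calcein-AM added at 2.5 µM final for 30 min, then three ice-cold PBS washes. Fluorescence read at 485/535 nm against untreated cells. EC50 from fluorescence increase versus log dose, mean ± SEM of three experiments in duplicate.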

Series [3] deals with T1, Broad substrate specificity ATP-binding cassette transporter ABCG2 (Homo sapiens, UniProt Q9UNQ0).
T1 sequence (Q9UNQ0 whole entry): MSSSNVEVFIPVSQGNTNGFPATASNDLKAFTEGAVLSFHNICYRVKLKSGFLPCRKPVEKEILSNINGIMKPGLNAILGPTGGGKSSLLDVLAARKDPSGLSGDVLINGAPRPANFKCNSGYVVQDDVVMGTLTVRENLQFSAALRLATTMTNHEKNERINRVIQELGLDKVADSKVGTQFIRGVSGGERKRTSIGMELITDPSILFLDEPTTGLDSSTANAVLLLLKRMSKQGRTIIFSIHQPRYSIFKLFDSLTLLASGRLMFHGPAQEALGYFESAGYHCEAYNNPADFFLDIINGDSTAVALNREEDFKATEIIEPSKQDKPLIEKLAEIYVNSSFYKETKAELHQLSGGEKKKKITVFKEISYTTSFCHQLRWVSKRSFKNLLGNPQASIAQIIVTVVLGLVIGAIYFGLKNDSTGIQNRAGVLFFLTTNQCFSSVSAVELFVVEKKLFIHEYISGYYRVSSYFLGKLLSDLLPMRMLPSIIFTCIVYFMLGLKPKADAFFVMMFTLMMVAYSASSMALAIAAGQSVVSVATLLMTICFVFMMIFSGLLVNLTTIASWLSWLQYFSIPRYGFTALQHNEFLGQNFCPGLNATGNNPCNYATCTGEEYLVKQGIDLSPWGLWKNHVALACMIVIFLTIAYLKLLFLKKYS
Description: Inhibition of BCRP (unknown origin) overexpressed in MDCK cells using Hoechst 33342 as substrate preincubated for 30 mins followed by substrate addition measured after 30 mins by fluorescence based assay. Format: cell-based.

In series [4] the target is ATP-dependent translocase ABCB1 (Homo sapiens, UniProt P08183). The series can be described thus: Inhibition of MDR1 (unknown origin) overexpressed in MDCK cells using Calcein-AM as substrate preincubated for 30 mins followed by substrate addition measured after 30 mins by fluorescence based assay. Type of series: cell-based.
The subject of another series is HT-29. The series can be described thus: Antiproliferative activity against human HT-29 cells at 1 to 10 uM incubated for 48 hrs relative to control. Type of series: functional. Particulars: dose 1-10 µM. In short, it runs like this: (§1)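 Compound alone (1 μM and 10 μM), 48 h, on HT29 or on HT29/DX (the latter kept in 100 nM doxorubicin to hold resistance). Cells seeded 10 000/well, compound added after 24 h. Viability by MTT (0.5 mg/mL, 3–4 h), formazan in DMSO/EtOH 1:1, absorbance 570/630 nm. Three independent experiments in duplicate.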

Series [5] can be described thus: Antiproliferative activity against doxorubicin-resistant human HT-29 cells at 1 to 10 uM incubated for 48 hrs relative to control. Format: functional, doxorubicin-resistant human HT-29 cell. Particulars: dose 1-10 µM. In short, it runs like this: as §1
A short description of series [6]: Potentiation of DOX-induced cytotoxicity against doxorubicin-resistant human HT-29 cells assessed as reduction in cell viability at 10 uM incubated for 48 hrs relative to control. Format: functional, doxorubicin-resistant human HT-29 cell. The procedure, abridged: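 HT29/DX cells (10 000/well) were given compound at 1 or 10 µM together with 5 µM doxorubicin 24 h after seeding. After 48 h, viability by MTT (0.5 mg/mL, 3–4 h, 37 °C), read at 570/630 nm against untreated cells. Three independent experiments, technical duplicates; one-way ANOVA.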

Chain of Multidrug resistance-associated protein 1 (P33527 whole entry): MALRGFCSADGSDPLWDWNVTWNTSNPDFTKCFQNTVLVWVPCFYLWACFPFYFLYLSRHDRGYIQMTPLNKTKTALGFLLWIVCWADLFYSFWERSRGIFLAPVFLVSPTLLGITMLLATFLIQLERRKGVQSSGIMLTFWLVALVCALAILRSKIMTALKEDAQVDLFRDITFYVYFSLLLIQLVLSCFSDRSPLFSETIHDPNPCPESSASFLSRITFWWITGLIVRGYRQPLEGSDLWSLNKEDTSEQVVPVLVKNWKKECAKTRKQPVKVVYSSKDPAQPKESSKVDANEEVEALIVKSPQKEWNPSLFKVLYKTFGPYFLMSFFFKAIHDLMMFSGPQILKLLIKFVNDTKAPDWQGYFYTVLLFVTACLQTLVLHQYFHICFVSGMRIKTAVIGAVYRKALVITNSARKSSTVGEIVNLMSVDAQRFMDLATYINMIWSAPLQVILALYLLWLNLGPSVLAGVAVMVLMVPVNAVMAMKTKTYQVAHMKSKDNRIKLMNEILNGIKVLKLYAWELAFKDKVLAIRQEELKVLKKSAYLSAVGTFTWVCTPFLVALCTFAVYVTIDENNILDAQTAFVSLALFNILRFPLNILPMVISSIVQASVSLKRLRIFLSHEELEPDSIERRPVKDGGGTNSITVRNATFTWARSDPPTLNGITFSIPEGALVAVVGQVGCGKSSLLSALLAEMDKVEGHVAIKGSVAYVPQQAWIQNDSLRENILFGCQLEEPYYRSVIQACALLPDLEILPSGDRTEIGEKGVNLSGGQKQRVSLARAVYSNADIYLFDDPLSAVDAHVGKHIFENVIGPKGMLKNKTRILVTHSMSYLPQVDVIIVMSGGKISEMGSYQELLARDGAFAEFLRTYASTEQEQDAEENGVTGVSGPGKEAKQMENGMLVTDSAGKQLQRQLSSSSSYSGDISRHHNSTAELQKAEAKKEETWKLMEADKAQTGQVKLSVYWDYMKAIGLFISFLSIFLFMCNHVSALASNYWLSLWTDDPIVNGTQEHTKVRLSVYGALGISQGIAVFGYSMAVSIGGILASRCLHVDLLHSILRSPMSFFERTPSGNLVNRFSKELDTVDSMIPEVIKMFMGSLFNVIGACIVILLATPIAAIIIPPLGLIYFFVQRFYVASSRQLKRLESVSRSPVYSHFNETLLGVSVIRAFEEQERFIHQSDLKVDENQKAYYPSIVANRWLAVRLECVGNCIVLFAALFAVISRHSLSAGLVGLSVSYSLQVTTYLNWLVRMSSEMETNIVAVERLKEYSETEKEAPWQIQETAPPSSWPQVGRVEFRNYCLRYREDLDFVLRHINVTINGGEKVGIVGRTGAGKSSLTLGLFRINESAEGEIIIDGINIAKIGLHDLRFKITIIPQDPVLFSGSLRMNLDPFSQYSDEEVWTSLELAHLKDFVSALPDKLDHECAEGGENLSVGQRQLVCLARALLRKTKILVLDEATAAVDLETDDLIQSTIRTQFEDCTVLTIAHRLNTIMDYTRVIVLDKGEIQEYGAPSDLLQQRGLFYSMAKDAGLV
Chain of ATP-dependent translocase ABCB1 (P08183 whole entry): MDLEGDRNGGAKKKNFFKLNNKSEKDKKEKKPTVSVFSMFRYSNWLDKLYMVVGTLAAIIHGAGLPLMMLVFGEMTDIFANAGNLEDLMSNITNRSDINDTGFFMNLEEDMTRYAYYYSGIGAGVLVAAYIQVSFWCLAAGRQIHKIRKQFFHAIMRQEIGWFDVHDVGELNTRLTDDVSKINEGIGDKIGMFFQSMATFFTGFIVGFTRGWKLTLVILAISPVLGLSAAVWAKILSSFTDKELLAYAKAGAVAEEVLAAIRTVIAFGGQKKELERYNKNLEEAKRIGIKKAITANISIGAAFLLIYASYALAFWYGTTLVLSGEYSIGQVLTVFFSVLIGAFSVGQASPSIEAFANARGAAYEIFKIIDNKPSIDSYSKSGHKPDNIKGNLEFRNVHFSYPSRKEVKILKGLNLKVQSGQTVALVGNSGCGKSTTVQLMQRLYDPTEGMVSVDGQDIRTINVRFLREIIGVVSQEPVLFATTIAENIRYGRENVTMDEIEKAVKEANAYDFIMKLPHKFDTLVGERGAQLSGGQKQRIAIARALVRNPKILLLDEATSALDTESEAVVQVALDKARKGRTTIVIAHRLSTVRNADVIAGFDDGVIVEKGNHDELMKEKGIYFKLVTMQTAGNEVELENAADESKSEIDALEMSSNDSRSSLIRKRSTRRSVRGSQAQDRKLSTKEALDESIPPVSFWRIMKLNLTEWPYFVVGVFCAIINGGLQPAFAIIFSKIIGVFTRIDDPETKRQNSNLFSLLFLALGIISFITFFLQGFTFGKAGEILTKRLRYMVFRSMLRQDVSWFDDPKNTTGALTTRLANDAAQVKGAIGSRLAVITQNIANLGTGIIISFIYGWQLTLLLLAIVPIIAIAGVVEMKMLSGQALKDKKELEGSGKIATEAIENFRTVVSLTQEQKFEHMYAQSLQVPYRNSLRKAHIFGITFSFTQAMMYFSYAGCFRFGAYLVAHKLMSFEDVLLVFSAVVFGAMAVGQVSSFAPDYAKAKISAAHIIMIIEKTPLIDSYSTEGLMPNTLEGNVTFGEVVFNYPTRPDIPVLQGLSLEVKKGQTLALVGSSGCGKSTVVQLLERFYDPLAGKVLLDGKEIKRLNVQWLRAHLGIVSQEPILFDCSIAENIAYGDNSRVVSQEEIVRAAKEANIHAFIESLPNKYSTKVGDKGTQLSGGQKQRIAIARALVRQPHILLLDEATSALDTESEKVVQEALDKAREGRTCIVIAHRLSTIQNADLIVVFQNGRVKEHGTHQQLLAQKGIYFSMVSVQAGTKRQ

Regarding `COc1cc2c(cc1OC)CN(CCc1ccc(NC(=O)c3cc(OC)c(OC)cc3NC(=O)c3cnc4ccccc4c3)cc1)CC2`, in series [1], the efflux ratio at 2 h, 100 µM was found to be 22.

On to `COc1cc2c(cc1OC)CN(CCc1ccc(NC(=O)c3cccc4c(=O)c5cccc(OC)c5[nH]c34)cc1)CC2`, for which the EC50 in series [2] was greater than 100 µM.

Turning to `COc1cc2c(cc1OC)CN(CCc1ccc(-c3nnc(-c4c(OC)cccc4OC)o3)cc1)CC2`, the EC50 in series [3] and in series [2] was greater than 100 µM each time.

`COc1cc2c(cc1OC)CN(CCc1ccc(-c3nnc(/C=C/c4cc(OC)c(OC)c(OC)c4)o3)cc1)CC2`: the concentration for a half-maximal effect (EC50) in series [2] is greater than 100 µM.

Take `COc1cc2c(cc1OC)CN(CCc1ccc(-c3nnc(-c4c(OC)c(OC)cc5ccccc45)o3)cc1)CC2`: the half-maximal effective concentration (EC50) was greater than 100 µM in series [3], 0.046 µM in series [4] and greater than 100 µM in series [2]. Further, the Activity (with HT-29; in series [5]) was roughly 10% in each case. Besides, in series [1], the efflux ratio at 2 h, 100 µM worked out at 9.7.

Consider `COc1cc2c(cc1OC)CN(CCc1ccc(-c3nnc(-c4cccc(OC)c4OC)o3)cc1)CC2`, for which the EC50 in series [3] was greater than 100 µM; in series [4], 0.4 µM; in series [2], greater than 100 µM. Moreover, the Activity (in the series with HT-29; in series [5]) was roughly 10% throughout. Also, in series [1], the efflux ratio at 2 h, 100 µM worked out at 6.8.

Take `COc1cc2c(cc1OC)CN(CCc1ccc(-n3nnnc3/C=C/c3cc(OC)c(OC)c(OC)c3)cc1)CC2`: the EC50 in series [4] was 5.27 µM; in series [2], greater than 100 µM.

Regarding `COc1cc2c(cc1OC)CN(CCc1ccc(-n3nnc(-c4ccc(OC)c(OC)c4OC)n3)cc1)CC2`, the EC50 was 0.55 µM in series [4] and greater than 100 µM in series [2].

As to `COc1cc2c(cc1OC)CN(CCc1ccc(-n3nnnc3-c3cc(OC)c(OC)c(OC)c3)cc1)CC2`, the EC50 in series [4] is 0.63 µM; in series [2], 4.33 µM.

With `COc1cc2c(cc1OC)CN(CCc1ccc(-n3nnnc3-c3c(OC)ccc4ccccc34)cc1)CC2`, the results for the EC50 in series [4] and in series [2] were 0.75 µM and greater than 100 µM, respectively.

Consider `COc1cc2c(cc1OC)CN(CCc1ccc(-n3nnc(-c4c(OC)ccc5ccccc45)n3)cc1)CC2`, for which the concentration for a half-maximal effect (EC50) in series [3] was greater than 100 µM; in series [4], 0.09 µM; in series [2], greater than 100 µM. Further, the Activity (in the series on HT-29; in series [5]) was roughly 10% each time. The efflux ratio at 2 h, 100 µM in series [1] was found to be 4.5.

For the compound `COc1cc2c(cc1OC)CN(CCc1ccc(-n3nnc(/C=C/c4cc(OC)c(OC)c(OC)c4)n3)cc1)CC2`, the EC50 in series [3] is 53.6 µM; in series [4], 0.012 µM; in series [2], greater than 100 µM. In addition, the Activity (with HT-29; in series [5]) was roughly 10% throughout. Also, the efflux ratio at 2 h, 100 µM in series [1] stood at 5.4.

Take `COc1cc2c(cc1OC)CN(CCc1ccc(-c3nnc(-c4cc(OC)c(OC)c(OC)c4)o3)cc1)CC2`: the EC50 in series [4] is 0.071 µM; in series [2], greater than 100 µM.

Turning to `COc1cc2c(cc1OC)CN(CCc1ccc(-c3nnc(-c4ccc(OC)c(OC)c4OC)o3)cc1)CC2`, the half-maximal effective concentration (EC50) is greater than 100 µM in series [3], 0.44 µM in series [4] and greater than 100 µM in series [2]. Further, the Activity (in the series with HT-29; in series [5]) was roughly 10% each time. Also, the efflux ratio at 2 h, 100 µM in series [1] stood at 6.5.

As to `COc1cc2c(cc1OC)CN(CCc1ccc(-n3nnnc3-c3c(OC)c(OC)cc4ccccc34)cc1)CC2`, the EC50 was greater than 100 µM in series [3], 1.06 µM in series [4] and greater than 100 µM in series [2]. The efflux ratio at 2 h, 100 µM in series [1] was determined as 3.3.

Turning to `COc1cc2c(cc1OC)CN(CCc1ccc(-n3nnc(-c4c(OC)c(OC)cc5ccccc45)n3)cc1)CC2`, the half-maximal effective concentration (EC50) is 0.26 µM in series [4] and greater than 100 µM in series [2].

With `COc1cc2c(cc1OC)CN(CCc1ccc(-n3nnnc3-c3ccccc3OC)cc1)CC2`, the EC50 in series [4] is 0.95 µM; in series [2], greater than 100 µM.

Turning to `COc1cc2c(cc1OC)CN(CCc1ccc(-n3nnc(-c4ccccc4OC)n3)cc1)CC2`, the figures for the EC50 in series [4] and in series [2] were 0.082 µM and greater than 100 µM, respectively.

In the case of `COc1cc2c(cc1OC)CN(CCc1ccc(-n3nnc(-c4cccc(OC)c4OC)n3)cc1)CC2`, the EC50 is 0.14 µM in series [4] and greater than 100 µM in series [2].

In the case of `COc1cc2c(cc1OC)CN(CCc1ccc(-n3nnc(-c4c(OC)cccc4OC)n3)cc1)CC2`, in series [2], the EC50 is greater than 100 µM.

In the case of `COc1cc2c(cc1OC)CN(CCc1ccc(-n3nnnc3-c3ccc(OC)c(OC)c3OC)cc1)CC2`, the EC50 is 0.75 µM in series [4] and 7.49 µM in series [2].

Turning to `COc1cc2c(cc1OC)CN(CCc1ccc(-c3nnc(-c4ccccc4OC)o3)cc1)CC2`, the concentration giving a half-maximal response (EC50) in series [3] was greater than 100 µM; in series [4], 0.019 µM; in series [2], greater than 100 µM. Besides, the figures for the Activity (in series [6]; with HT-29; in series [5]) were 64.3%, roughly 10% and roughly 10%, respectively. Further, the efflux ratio at 2 h, 100 µM in series [1] was determined as 6.3.

Turning to `COc1cc2c(cc1OC)CN(CCc1ccc(-c3nnc(-c4c(OC)ccc5ccccc45)o3)cc1)CC2`, the half-maximal effective concentration (EC50) in series [3] and in series [2] was greater than 100 µM each time.

Turning to `COc1cc2c(cc1OC)CN(CCc1ccc(-n3nnc(-c4cc(OC)c(OC)c(OC)c4)n3)cc1)CC2`, the concentration giving a half-maximal response (EC50) is 0.26 µM in series [4] and greater than 100 µM in series [2].
